In PMC11577639 (Journal of medicinal chemistry, 2024):
Read-outs that look alike come from different tables or passages of the source.

Assays:
[1] = tested on: N. fowleri (Nf69 strain, ATCC 30215) trophozoites; assay: N. fowleri Nf69 dose-response growth inhibition; type: cell-based, Naegleria fowleri
[2] = tested on: Human neuronal SH-SY5Y cells (ATCC CRL-2266); assay: SH-SY5Y cytotoxicity assay; type: cell-based; conditions: Table 3; SH-SY5Y CC50 / Nf69 EC50
[3] = Mouse plasma stability; type: in vitro ADME; conditions: male, CD-1, mouse
Method in brief: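 Test compound added from DMSO stock to CD-1 mouse plasma (EDTA-K2, ≥20 male donors). Incubated at 37 °C for 0, 10, 30, 60 or 120 min. Protein precipitated with tolbutamide and labetalol in acetonitrile, then shaken and centrifuged. Supernatant diluted in water and analysed by LCMS with internal standard. Enalapril maleate, bisacodyl and procaine HCl as controls.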

[4] = Plasma protein binding; type: in vitro ADME; conditions: CD-1 mouse
Method in brief: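 96-well equilibrium dialysis against CD-1 male mouse plasma (EDTA-K2), test compound on donor side in triplicate, dialysis buffer on receiver side. Incubated 4 h at 37 °C, 5% CO2, slow shaking. Both sides sampled, diluted in acetonitrile containing tolbutamide, labetalol, metformin and internal standard, centrifuged and analysed by LC-MS/MS. Warfarin as positive control.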

[5] = Mouse pharmacokinetics; type: in vivo, female CD-1 mice; conditions: female, CD-1, mouse, plasma, iv, 11 mg/kg
Method in brief: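 Female CD-1 mice, n = 3/group. First study: single IV 11.1 mg/kg or PO 10.7 mg/kg (fasted), 10% NMP/20% cremophor EL/70% water, plasma at 0.5, 2, 4, 8, 12 h, brain homogenised in MeOH/PBS at 12 h. Second: fasted, IP 44 mg/kg suspension in 10% DMSO/30% cremophor EL/60% water, plasma at 2 and 4 h. LC-MS/MS, verapamil internal standard. LLOQ 1 ng/mL plasma, 10 ng/g brain.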

[6] = BBB parallel artificial membrane permeation assay; type: in vitro ADME; conditions: for BBB PAMPA CNS class: classified against positive and negative controls
Method in brief: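 Porcine polar brain lipid in dodecane coated on filter membrane. Test compound from DMSO stock diluted in PBS pH 7.4 in donor wells, PBS acceptor, room temperature incubation. Donor and filter-well concentrations measured by HPLC. Verapamil, clonidine, hydrocortisone and theophylline as […]. Pe > 15 nm/s scored CNS+, ≤ 15 CNS-.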

[7] = SH-SY5Y cytotoxicity assay; type: cell-based, human; conditions: human, SH-SY5Y neuroblastoma cells

With `CN1CC[C@H]2c3nc4ccc(Cl)cc4c(=O)n3CC[C@H]21` (racemic) [31a, (±)-(3aR,12bR)-9-Chloro-3-methyl-2,3,3a,4,5,12b-hexahydropyrrolo[3′,2′:3,4]pyrido[2,1-b]quinazolin-7(1H)-one] the EC50 ([1]; read-out: EC50, N. fowleri Nf69, tested up to 10 μM) was > 10 µM.
In the case of `CN1CCC[C@@H]2c3nc4ccc(C(F)(F)F)cc4c(=O)n3CC[C@H]21` (racemic) [±−15b, (±)-(4aR,13bS)-4-Methyl-10-(trifluoromethyl)-1,2,3,4,4a,5,6,13b-octahydro-8H-[1,6]naphthyridino[5,6-b]-quinazolin-8-one], the “SI (selectivity index, CC50/EC50)” value [2] is reported as >18.2.
In the case of `CN1CCC[C@@H]2c3nc4ccc(Cl)cc4c(=O)n3CC[C@H]21` (racemic) [±−16b], the “SI (selectivity index, CC50/EC50)” value [2] is reported as >20.0.
For `CN1CCC[C@@H]2c3nc4cc(Cl)c(Cl)cc4c(=O)n3CC[C@H]21` (racemic) [±−21b, (±)-(4aR,13bS)-10,11-Dichloro-4-methyl-1,2,3,4,4a,5,6,13b-octahydro-8H-[1,6]naphthyridino[5,6-b]quinazolin-8-one], the “SI (selectivity index, CC50/EC50)” value [2] was >100.
In the case of `CN1CCC[C@@H]2c3nc4ccc(C(F)(F)F)cc4c(=O)n3CC[C@H]21` (single isomer, unassigned) [trans-15b-ent-1], the “SI (selectivity index, CC50/EC50)” value [2] is reported as >80.0.
In the case of `CN1CCC[C@@H]2c3nc4ccc(Cl)cc4c(=O)n3CC[C@H]21` (single isomer, unassigned) [trans-16b-ent-1], the “SI (selectivity index, CC50/EC50)” value [2] is reported as >71.4.
In the case of `COc1cc2nc3n(c(=O)c2cc1Cl)CC[C@H]1[C@H]3CCCN1CC1COC1` (single isomer, unassigned) [trans-57b-ent-2], the half-life [3] is reported as > 4.82 h, the plasma protein binding [4] is reported as 74% bound and the clearance at 12 h [5] is reported as 40.8 ± 7.6 mL/min/kg. The “BBB PAMPA CNS class” value [6] was “CNS+ (Pe > 15 nm/s = CNS+)”.
With `COc1cc2nc3n(c(=O)c2cc1Cl)CC[C@@H]1[C@@H]3CCCN1CC(C)C` (single isomer, unassigned) [trans-62b-ent-1] the “SI (selectivity index, CC50/EC50)” value [2] was >32.3.
Molecule `CCCCCCCCCCCCCCCCOP(=O)([O-])OCC[N+](C)(C)C` [miltefosine, reference compound] has an EC50 ([1]; Naegleria fowleri, ATCC30215) of 35.7 ± 9.1 µM.
In the case of `CN1CCC[C@H]2c3nc4ccc(C(F)(F)F)cc4c(=O)n3CC[C@@H]21` [trans-15b-ent-2, (4aS,13bR)-4-Methyl-10-(trifluoromethyl)-1,2,3,4,4a,5,6,13b-octahydro-8H-[1,6]naphthyridino[5,6-b]quinazolin-8-one], the CC50 at 72 h [7] is reported as > 20 µM and the “SI (selectivity index, CC50/EC50)” value [2] is reported as >4.7.
In the case of `CN1CCC[C@H]2c3nc4ccc(Cl)cc4c(=O)n3CC[C@@H]21` [trans-16b-ent-2, (4aS,13bR)-10-Chloro-4-methyl-1,2,3,4,4a,5,6,13b-octahydro-8H-[1,6]naphthyridino[5,6-b]quinazolin-8-one], the CC50 at 72 h [7] is reported as > 20 µM and the “SI (selectivity index, CC50/EC50)” value [2] is reported as >5.0.
In the case of `CN1CCC[C@H]2c3nc4cc(Cl)c(Cl)cc4c(=O)n3CC[C@@H]21` [trans-21b-ent-2, (4aS,13bR)-10,11-Dichloro-4-methyl-1,2,3,4,4a,5,6,13b-octahydro-8H-[1,6]naphthyridino[5,6-b]quinazolin-8-one], the CC50 at 72 h [7] is reported as > 20 µM and the “SI (selectivity index, CC50/EC50)” value [2] is reported as >7.7.
In the case of `COc1cc2nc3n(c(=O)c2cc1Cl)CC[C@@H]1[C@@H]3CCCN1CC1COC1` [trans-57b-ent-1, (4aR,13bS)-10-Chloro-11-methoxy-4-(oxetan-3-ylmethyl)-1,2,3,4,4a,5,6,13b-octahydro-8H-[1,6]naphthyridino[5,6-b]-quinazolin-8-one], the “SI (selectivity index, CC50/EC50)” value [2] is reported as >40.8, the plasma protein binding [4] is reported as 74% bound and the “BBB PAMPA, Peavg” value ([6]; averaged data from duplicate runs, 4 h) is reported as 18.2 ×10⁻⁶ cm/s. The “BBB PAMPA CNS class” value [6] was “CNS+ (Pe > 15 nm/s = CNS+)”.
